From PubChem
In the library only some 2.3% were active in any assay of this set; here they are far more common.
tolC growth inh – blocks growth of E. coli BW25113 tolC mutant; OD615; growth inhibition, % at 10 µM (by protocol); 2.2% of 65,000 active; AID 573;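 active = growth inhibition at or above a cutoff equal to the mean over every tested compound plus 3 SD, cut at about 60% in these data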;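 also: growth measured after 20 h incubation at 37 °C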
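Assay system: tolC-deleted E. coli BW25113. Medium: kanamycin-containing LB broth (50 µg/mL). Dosing: 10 µM final, single dose. Timing: bacterial growth with compound for 20 h at 37 °C. Detection: A615 absorbance measurement. Read-out basis: growth inhibition in percent.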
HePTP inh – blocks human HePTP tyrosine phosphatase; P35236; recombinant HePTP phosphatase activity, OD absorbance; inhibition, % at 20 µM; 0.64% of 110,000 active; AID 521; in the data active = inhibition above about 50%;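 also: plate controls were vehicle for no effect and reference inhibitor for full effect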
Target sequence (P35236 whole entry, looked up): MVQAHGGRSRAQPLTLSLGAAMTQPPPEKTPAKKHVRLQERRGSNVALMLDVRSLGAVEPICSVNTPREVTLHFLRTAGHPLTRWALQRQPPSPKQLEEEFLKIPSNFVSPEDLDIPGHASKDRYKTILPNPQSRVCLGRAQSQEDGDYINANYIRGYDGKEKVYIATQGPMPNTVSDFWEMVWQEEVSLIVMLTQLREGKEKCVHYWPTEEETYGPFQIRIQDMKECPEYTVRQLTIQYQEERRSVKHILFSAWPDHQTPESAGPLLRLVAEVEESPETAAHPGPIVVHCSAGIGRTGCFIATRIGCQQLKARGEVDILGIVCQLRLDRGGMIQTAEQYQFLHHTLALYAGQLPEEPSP
AP complement – orthogonal test for alternative complement pathway inhibitors; Human serum alternative complement pathway, LPS-coated ELISA, C3 deposition; tested in compound mixtures; inhibition, % at 5 µM; 0.08% of 62,000 active; AID 1235;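 active = inhibition above 30% in each of the two pooled mixtures holding the compound, so the lower value exceeds 30%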;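 also: 0% = serum in Mg-EGTA without compound and 100% = EDTA serum blank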
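Test system – human serum alternative complement pathway, C3 deposition on LPS-coated wells · Buffer or medium – diluted human serum in Mg2+-EGTA GVB++ · Compound dosing – 5 µM each compound, pools of ten, 50 µM per pool · Schedule – 1 h serum-compound exposure at 37 °C · Measured by – Anti-C3 ELISA, OD 450 nm · Read-out basis – percent inhibition of C3 deposition onto LPS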
PLAP act – activators of human placental alkaline phosphatase. purified PLAP enzyme, luminescent substrate read-out; hits give high values. activation fold at 20 µM. 1.2% of 96,000 active. AID 696; in the data active = activation fold above about 2
Ecoli WT expand – blocks growth of wild type E. coli BW25113; 0.15% of 98,000 active; OD600 absorbance; growth inhibition, % at 100 µM; AID 710;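 active = growth inhibition above about 50% at one test dose, limit read from the data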;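 also: growth measured after 20 h incubation at 37 °C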
* hit, by the source's call.

For COc1cc(-c2c(C#N)c(N)n3c(nc4ccccc43)c2C#N)ccc1OCc1ccccc1F the results were HePTP inh 14.6.
For COc1ccc(OC)c(N2C(=O)c3cccc4cccc(c34)C2=O)c1 the results were HePTP inh 9.2.
For O=C(Cn1nc(Cl)nc1Cl)c1ccc2c(c1)OCCO2 the results were tolC growth inh -16.4, HePTP inh 2.5, AP complement 3.0, PLAP act 0.8 and Ecoli WT expand 61.0*.
`Cc1cc(C)cc(NC(=O)COc2cccc(C)c2)c1` gave HePTP inh 0.2.
`Cc1ccc2c(C)nc(Nc3nc(CSc4nc5ccccc5[nH]4)cc(=O)[nH]3)nc2c1` gave PLAP act 2.2* and Ecoli WT expand -12.0.
`COc1ccccc1C/C(N)=N/OC(=O)Cc1ccc(Cl)cc1` gave HePTP inh -0.7.
Screening Nc1cccc(C(=O)c2cccc(N)c2)c1 returned HePTP inh -2.1.
For O=C(NC(=S)NC1CCSC1=O)c1ccco1 (centres undefined) the results were HePTP inh 103.4*.
`Cc1cc(N/C=C/C(=O)c2ccc(Cl)s2)no1` gave HePTP inh 101.9*.
Screening Cc1cc2n(n1)C(c1ccc3c(c1)OCO3)Nc1c(C)cccc1-2 (centres undefined) returned tolC growth inh 71.3*, HePTP inh 2.3, AP complement 4.3, PLAP act 1.4 and Ecoli WT expand 0.0.
COc1ccc(/C(C)=N\N2CCN(Cc3ccccc3Cl)CC2)cc1OC was read as HePTP inh -14.0.
`O=C(Oc1cccc2ccccc12)c1ccco1` gave tolC growth inh -15.6, HePTP inh 5.5, AP complement 13.6, PLAP act 1 and Ecoli WT expand 8.0.
Screening COC(=O)CCC(=O)Nc1ccc([N+](=O)[O-])cc1C returned HePTP inh 7.8.
For Cc1ccc(C(=O)N2N=C(c3ccccc3)CC2(O)C(F)(F)F)cc1 (centres undefined) the results were HePTP inh -14.4.
`C=CCc1ccccc1OCCOc1c(Cl)cc(/C=N/n2cnnc2)cc1OCC` gave HePTP inh -22.9.
Cn1c2c(c(=O)n(C)c1=O)C(c1cc3c(cc1Br)OCO3)CC(=O)N2 (centres undefined) was read as tolC growth inh -3.5, HePTP inh -17.5, AP complement 31.8*, PLAP act 1.1 and Ecoli WT expand 6.0.
Clc1cccc(Nc2c3c(nc4ncnn24)CCC3)c1 was read as tolC growth inh 9.2, HePTP inh 4.5, AP complement 12.9, PLAP act 2* and Ecoli WT expand 5.0.
COc1ccc(CCN2C(=O)CSC2c2ccc([N+](=O)[O-])cc2)cc1OC (centres undefined) was read as HePTP inh 103.9*.
Screening O=C(CSc1nnc(Cc2ccccc2)n1-c1ccccc1)NNC(=O)Cc1ccccc1 returned PLAP act 2.5* and Ecoli WT expand 1.0.
`O=C(Oc1ccc(Cl)c2cccnc12)c1ccco1` gave PLAP act 1.6 and Ecoli WT expand 100.0*.
`CCn1c(=S)[nH]c2ccccc21` gave PLAP act 2.1* and Ecoli WT expand 6.0.
`COC(=O)CCC(=O)NNc1ccc([N+](=O)[O-])cc1` gave HePTP inh 59.8*.
`COc1cc(C2NC(C(=O)O)CS2)cc(I)c1OCc1ccccc1` (centres undefined) gave HePTP inh -3.9.
Cc1oc2c(CN3CC4(C)CC3CC(C)(C)C4)c(O)ccc2c(=O)c1-c1nc2ccccc2s1 (centres undefined) was read as HePTP inh -6.3.
COc1cccc(/C=C2/SC(=S)N(CCC(=O)N3c4ccccc4Sc4ccc(Cl)cc43)C2=O)c1 was read as HePTP inh -9.6.
Screening CC(=O)N1CCN(c2nc(OC(C(F)(F)F)C(F)(F)F)nc(N(c3ccccc3)c3ccccc3)n2)CC1 returned HePTP inh -2.2.
CC(=O)Nc1cc(-c2ccc(C)cc2)nn1Cc1ccccc1 was read as HePTP inh 104.2*.
Screening C=CCN1C(=O)/C(=C\c2ccc(-c3cccc([N+](=O)[O-])c3)o2)C(=O)NC1=S returned HePTP inh 96.3*.
Screening Cc1ccc(OCC(=O)Oc2ccc(C(=O)c3ccccc3)cc2C)c(C)c1 returned HePTP inh 103.6*.
`CCOC(=O)c1c[nH]c2cc(C(=O)OC)ccc2c1=O` gave HePTP inh -0.2.
Screening Cc1nnc(C)n1/N=C/c1cc(Br)cc(Br)c1O returned tolC growth inh 2.4, HePTP inh 6.6, AP complement 7.2, PLAP act 1 and Ecoli WT expand 51.0*.
Screening COc1ccc([N+](=O)[O-])cc1NC(=O)/C=C/c1ccccc1 returned HePTP inh -6.2.
`O=C(/C=C/c1ccco1)NCc1ccc(Cl)cc1` gave HePTP inh 9.9.
Cc1cc(C2N=C(N)Nc3nc4ccccc4n32)c(C)n1-c1ccccc1Cl (centres undefined) was read as tolC growth inh 61.3*, HePTP inh 8.6, AP complement -1.7 and Ecoli WT expand 10.0.
`C=CCOC(=O)C(C#N)c1nc2ccccc2nc1N1CCCC1` (centres undefined) gave tolC growth inh 96.4*, HePTP inh -5.4, AP complement -2.5, PLAP act 1.2 and Ecoli WT expand 4.0.
`COC(=O)c1cn(NC(=O)c2ccc(OC)c(OC)c2)c(=O)c2ccccc12` gave PLAP act 1.1 and Ecoli WT expand -4.0.
CN(C)C1=C(C#N)C(C2CCCCC2=O)c2c(c3ccccc3n2C)N1c1ccc([N+](=O)[O-])cc1 (centres undefined) was read as HePTP inh 103.6*.
For CCCCNCCCCCOc1ccc(C)c(C)c1 the results were HePTP inh -12.9.
For O=C1CC(c2ccco2)CC2=C1C1c3ccccc3C(=O)N1c1ccccc1N2 (centres undefined) the results were tolC growth inh 88.8*, HePTP inh -4.3, AP complement 14.1, PLAP act 1.1 and Ecoli WT expand -1.0.
O=C(Cc1ccc(-c2ccccc2)cc1)NNC(=O)c1ccc(Cl)cc1 was read as HePTP inh 1.9.
COc1ccc(/C=N/n2c(SC)nnc2-c2ccccc2)cc1C was read as tolC growth inh 86.9*, HePTP inh -9.7, AP complement -13.9, PLAP act 1.2 and Ecoli WT expand -5.0.
Screening Cc1ccc(-n2[nH]c(=O)c(/C=C3\C=Nc4ccccc43)c2O)cc1 returned HePTP inh 94.1*.
